# Reference: ChEMBL document CHEMBL5712888, “Pharmacological targeting of the Wdr5-MLL interaction in C/EBPα N-terminal leukemia” (Nat Chem Biol, 2015)
# The source made the active and inactive calls. The rule behind the calls is not given here.
# Legend:
# K562 = assay: Antiproliferative activity against human K562 cells assessed as reduction in cell viability after 72 hrs by cell TiterGlo luminescent cell viability assay; type: functional, cell-based
# Hepatocyte [1] = assay: Antiproliferative activity against mouse primary fetal liver cells expressing C/EBP-alpha p30 assessed as reduction in cell viability after 72 hrs by cell TiterGlo luminescent cell viability assay; type: functional, cell-based
# Hepatocyte [2] = assay: Induction of myeloid differentiation in mouse primary fetal liver cells expressing C/EBP-alpha p30 assessed as upregulation of C3ar1 mRNA expression at 20 uM after 3 to 6 days by qRT-PCR analysis; type: functional, cell-based; conditions: time 3-6 day
# Summary of the method: (§1)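 Cebpap30/p30 cells in culture with 20 μM compound for the indicated periods. Total RNA (300 ng) reverse transcribed with oligo(dT); SYBR qPCR, quantified by 2−ddCt method; mean ± SD of triplicate experiments, t-test.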
# [3] = target: T1, Alpha-1A adrenergic receptor (Rattus norvegicus) (UniProt P43140); assay: Displacement of [3H]prazosin from rat […] brain alpha1 adrenergic receptor assessed as remaining activity at 1 uM after 60 mins by scintillation counting method relative to control; type: tissue-based
# T1 sequence (whole entry): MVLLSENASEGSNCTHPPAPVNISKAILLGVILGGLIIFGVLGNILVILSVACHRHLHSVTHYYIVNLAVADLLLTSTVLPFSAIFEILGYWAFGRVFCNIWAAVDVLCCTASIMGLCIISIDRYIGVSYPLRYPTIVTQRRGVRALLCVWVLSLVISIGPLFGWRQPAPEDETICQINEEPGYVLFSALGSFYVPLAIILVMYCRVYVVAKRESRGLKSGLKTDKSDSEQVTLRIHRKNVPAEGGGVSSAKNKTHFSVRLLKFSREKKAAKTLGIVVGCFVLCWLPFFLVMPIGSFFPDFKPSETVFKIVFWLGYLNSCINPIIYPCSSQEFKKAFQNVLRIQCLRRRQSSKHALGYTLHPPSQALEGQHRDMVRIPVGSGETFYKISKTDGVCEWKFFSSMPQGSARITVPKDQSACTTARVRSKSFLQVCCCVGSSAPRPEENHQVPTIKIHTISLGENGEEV
# [4] = target: Cyclin-dependent kinase 4/cyclin D1 (Homo sapiens) (UniProt P11802+P24385); assay: Inhibition of CDK4/cycD1 (unknown origin) assessed as remaining activity at 1 uM relative to control; type: protein-complex assay
# [5] = Toxicity in mouse bone marrow cells assessed as reduction in colony formation at 2.5 to 20 uM after 7 day by CFU assay; type: cell-based; conditions: bone marrow cell, 168 h, dose 2.5-20 µM
# Hepatocyte [6] = assay: Inhibition of colony formation in mouse primary fetal liver cells expressing C/EBP-alpha p30 at 5 to 20 uM after 7 day by colony formation assay; type: functional, cell-based; conditions: dose 5-20 µM
# Summary of the method: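 Primary Cebpap30/p30 fetal liver cells, maintained in DMEM/10% FCS with SCF, IL-6 and IL-3, plated at 1×10^4 cells in complete methylcellulose (M3434) with compound at the indicated concentrations; colonies scored 7 days later and normalized to DMSO for each genotype; mean ± SD of triplicate experiments.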
# Hepatocyte [7] = assay: Induction of myeloid differentiation in mouse primary fetal liver cells expressing C/EBP-alpha p30 assessed as upregulation of Lilrb3 mRNA expression at 20 uM after 3 to 6 days by qRT-PCR analysis; type: functional, cell-based; conditions: time 3-6 day; summary of the method: as §1
# Hepatocyte [8] = assay: Induction of progenitor morphology loss in mouse primary fetal liver cells expressing C/EBP-alpha p30 at 20 uM after 6 days by Cytospin stainig based microscopic analysis; type: functional, cell-based; conditions: time 6.0 day
# Summary of the method: (§2)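 Cebpap30/p30 cells left untreated or given 20 μM compound for 6 days. Fc receptors blocked with anti-CD16/CD32, then Mac-1 and Gr-1 staining by flow cytometry, with Mac-1/Gr-1 double-positive cells counted at the indicated time points. Cytospins stained with Kwik-Diff for microscopic morphology.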
# [9] = target: CDK9/cyclin T1 (Homo sapiens) (UniProt O60563+P50750); assay: Inhibition of CDK9/CycT1 (unknown origin) assessed as remaining activity at 1 uM relative to control; type: protein-complex assay
# Hepatocyte [10] = assay: Induction of myeloid differentiation in mouse primary fetal liver cells expressing C/EBP-alpha p30 assessed as upregulation of Mac-1/Gr-1 double positive cells at 20 uM after 6 days by flow cytometry analysis; type: functional, cell-based; conditions: time 6.0 day; summary of the method: as §2
# Hepatocyte [11] = assay: Induction of myeloid differentiation in mouse primary fetal liver cells expressing C/EBP-alpha p30 assessed as upregulation of Ccl9 mRNA expression at 20 uM after 3 to 6 days by qRT-PCR analysis; type: functional, cell-based; conditions: time 3-6 day; summary of the method: as §1
# [12] = target: Kappa-type opioid receptor (Homo sapiens) (UniProt P41145); assay: Displacement of [3H]U69593 from human kappa receptor assessed as remaining activity at 1 uM after 60 mins by scintillation counting analysis relative to control
# [13] = Antiproliferative activity against human acute myeloid leukemic cells harboring N-terminal CEBPA mutation assessed as vaibility at 5 uM after 72 hrs by cell titer glo luminescent cell viability assay relative to control; type: functional, Leukemia cell
# Summary of the method: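 20,000 viable proliferating cells per well in triplicate, exposed to 5 μM compound or 0.05% DMSO for 72 h (3 days); CellTiter-Glo luminescence, normalized to DMSO for each patient sample; mean ± SD.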
# Hepatocyte [14] = assay: Induction of myeloid differentiation in mouse primary fetal liver cells expressing C/EBP-alpha p30 assessed as upregulation of Lcn2 mRNA expression at 20 uM after 3 to 6 days by qRT-PCR analysis; type: functional, cell-based; conditions: time 3-6 day; summary of the method: as §1
# [15] = target: Cyclin-dependent kinase 5/CDK5 activator 1 (Homo sapiens) (UniProt Q00535+Q15078); assay: Inhibition of CDK5/p35 (unknown origin) assessed as remaining activity at 1 uM relative to control; type: protein-complex assay
# Homo sapiens = species: Homo sapiens; assay: Binding affinity against WDR5 S91K mutant (unknown origin) at 50 uM by differential scanning fluorimetry
# Summary of the method: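 Thermal shift of purified recombinant S91K-mutant WDR5 measured by differential scanning fluorimetry, with test compound at 50 μM run alongside a DMSO vehicle control.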
# Hepatocyte [16] = assay: Induction of myeloid differentiation in mouse primary fetal liver cells expressing C/EBP-alpha p30 assessed as upregulation of Lyz2 mRNA expression at 20 uM after 3 to 6 days by qRT-PCR analysis; type: functional, cell-based; conditions: time 3-6 day; summary of the method: as §1
# Sequence of Cyclin-dependent kinase 5/CDK5 activator 1 (Homo sapiens) (Q00535 whole entry): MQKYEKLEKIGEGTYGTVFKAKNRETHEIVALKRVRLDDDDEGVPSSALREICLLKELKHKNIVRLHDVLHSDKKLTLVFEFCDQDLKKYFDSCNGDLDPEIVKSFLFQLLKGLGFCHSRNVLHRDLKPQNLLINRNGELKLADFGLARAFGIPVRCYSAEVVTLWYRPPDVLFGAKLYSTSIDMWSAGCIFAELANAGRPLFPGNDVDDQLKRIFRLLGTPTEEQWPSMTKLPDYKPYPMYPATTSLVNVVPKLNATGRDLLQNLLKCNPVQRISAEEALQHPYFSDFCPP
# Sequence of Cyclin-dependent kinase 5/CDK5 activator 1 (Homo sapiens) (Q15078 99-307 partner limits assumed): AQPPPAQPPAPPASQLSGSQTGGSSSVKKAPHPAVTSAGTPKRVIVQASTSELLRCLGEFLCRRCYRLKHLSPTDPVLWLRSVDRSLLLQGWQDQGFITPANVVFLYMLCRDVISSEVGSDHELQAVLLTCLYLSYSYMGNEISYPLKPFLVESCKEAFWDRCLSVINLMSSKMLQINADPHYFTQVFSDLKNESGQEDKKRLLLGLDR
# Sequence of Kappa-type opioid receptor (Homo sapiens) (P41145 whole entry): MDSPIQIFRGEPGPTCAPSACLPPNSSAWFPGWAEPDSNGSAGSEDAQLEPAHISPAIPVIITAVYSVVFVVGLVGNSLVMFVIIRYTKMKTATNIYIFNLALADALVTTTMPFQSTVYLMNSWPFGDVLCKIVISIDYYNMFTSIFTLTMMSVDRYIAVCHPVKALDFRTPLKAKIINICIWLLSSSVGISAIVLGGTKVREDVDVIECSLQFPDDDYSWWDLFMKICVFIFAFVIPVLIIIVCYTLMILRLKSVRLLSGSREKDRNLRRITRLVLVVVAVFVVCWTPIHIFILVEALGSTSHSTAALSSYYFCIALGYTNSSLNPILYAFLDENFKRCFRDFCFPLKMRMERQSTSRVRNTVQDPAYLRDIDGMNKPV
Compound,Activity (K562),Activity (Hepatocyte [1]),Activity (Hepatocyte [2]),Activity [3] [%],Activity [4] [%],Activity [5],inhibition (Hepatocyte [6]),Activity (Hepatocyte [7]),Activity (Hepatocyte [8]),Activity [9] [%],Activity (Hepatocyte [10]),Activity (Hepatocyte [11]),Activity [12] [%],Activity [13] [%],Activity (Hepatocyte [14]),Activity [15] [%],Activity (Homo sapiens),Activity (Hepatocyte [16])
O=C(Nc1cc(-c2cccc(CN3CCOCC3)c2)ccc1N1CCOCC1)c1c[nH]c(=O)cc1C(F)(F)F,inactive,inactive,–,–,–,–,–,–,–,–,–,–,–,–,–,–,–,–
CN1CCN(c2ccc(-c3cccc(CN4CCOCC4)c3)cc2NC(=O)c2c[nH]c(=O)cc2C(F)(F)F)CC1,–,–,Active,99,102,Non-Toxic,Active,Active,Active,98,Active,Active,102,53,Active,102,inactive,Active
